The source of these data is ChEMBL document CHEMBL4665832, “Benzylidene thiazolidinediones: Synthesis, in vitro investigations of antiproliferative mechanisms and in vivo efficacy determination in combination with Imatinib” (Bioorg Med Chem Lett, 2020).

Broadly, the viability is a read-out of living cells in per cent, often relative to untreated cells. As a reminder, the GI50 is the concentration giving 50% growth inhibition. The MTD is the highest dose tested that stayed within the study's limit of toxicity.

The source made the active and inactive calls. The rule behind the calls is not given here.

A short description of series [1]: Cytotoxicity against hepatocytes (unknown origin) assessed as cell growth by MTT assay relative to control. The format is cell-based, Hepatocyte. The arrangement: concentration or dose not given beside the values. For orientation: Formazan colour is commonly taken as a measure of viable cells.
Series [2] deals with HL-60. Briefly: Antiproliferative activity against human HL-60 cells assessed as cell growth inhibition. The format is functional. The method, boiled down:
(§1)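 Cell lines screened for growth inhibition and GI₅₀ derived. Each value is the mean of 3 independent experiments.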

The subject of series [3] is Jurkat. Description: Antiproliferative activity against human Jurkat cells assessed as cell growth inhibition. The format is functional. The method, boiled down:
as §1

The test system of series [4] is MOLT-4. Description: Antiproliferative activity against human MOLT-4 cells assessed as cell growth inhibition. It counts as functional. The method, boiled down:
as §1

Series [5] has as its system U-937. Briefly: Antiproliferative activity against human U-937 cells assessed as cell growth inhibition. The format is functional. The method, boiled down:
as §1

Series [6] concerns DU-145. Briefly: Antiproliferative activity against human DU-145 cells assessed as cell growth inhibition. The format is functional. In a few lines:
as §1

The test system of series [7] is MDA-MB-435. Briefly: Antiproliferative activity against human MDA-MB-435 cells assessed as cell growth inhibition. It counts as functional. The method, boiled down:
as §1

Series [8] has as its system HOP-62. Description: Antiproliferative activity against human HOP-62 cells assessed as cell growth inhibition. The format is functional. The method, boiled down:
as §1

In series [9] the test system is PC-3. Briefly: Antiproliferative activity against human PC-3 cells assessed as cell growth inhibition. The format is functional. In a few lines:
as §1

Series [10] has as its system MCF7. Description: Antiproliferative activity against human MCF7 cells assessed as cell growth inhibition. The format is functional. In a few lines: as §1
For series [11], the system named is K562. Briefly: Antiproliferative activity against human K562 cells assessed as cell growth inhibition. It counts as functional. In a few lines:
as §1

Series [12] can be described thus: Antiproliferative activity against human GURAV cells assessed as cell growth inhibition. It counts as functional. In a few lines: as §1
Series [13] relates to KB. Description: Antiproliferative activity against human KB cells assessed as cell growth inhibition. It counts as functional. In a few lines:
as §1

Series [14] deals with K562. Description: Cell cycle arrest in human K562 cells assessed as accumulation at G0/G1 phase at 5 uM measured after 24 hrs by flow cytometry analysis. It counts as functional, cell-based. The method, boiled down: (§2)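 K562 cells exposed to 5 µM for 24 h, then cell-cycle phase distribution measured by flow cytometry. Untreated cells served as negative control and DMSO as vehicle control. SEM of n = 3. Two-tailed Student's t-test, P < 0.05.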
In general terms: Flow cytometry measures light scatter and fluorescence of single cells or particles in a stream.

Series [15] concerns K562. Briefly: Cell cycle arrest in human K562 cells assessed as accumulation at S phase at 5 uM measured after 24 hrs by flow cytometry analysis. The format is functional, cell-based. The method, boiled down: as §2
Series [16] relates to K562. Description: Cell cycle arrest in human K562 cells assessed as accumulation at G2/M phase at 5 uM measured after 24 hrs by flow cytometry analysis. It counts as functional, cell-based. The method, boiled down:
as §2

For series [17], the system named is K562. Briefly: Cell cycle arrest in human K562 cells assessed as increase in cells accumulation at G0/G1 phase measured after 24 to 72 hrs by flow cytometry analysis. It counts as functional, cell-based. The settings on record: dose microM 5-20, time hrs 24-72. The method, boiled down:
(§3)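 K562 cells exposed to 5, 10 or 20 µM and sampled at 24, 48 and 72 h. Phase distribution (G0/G1, S, G2/M) measured by flow cytometry. Untreated and DMSO vehicle controls. SEM of n = 3. Two-tailed t-test, P < 0.05.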

Series [18] has as its system K562. Description: Cell cycle arrest in human K562 cells assessed as decrease in cells accumulation at S phase measured after 24 to 72 hrs by flow cytometry analysis. The format is functional, cell-based. Conditions: dose microM 5-20, time hrs 24-72. The method, boiled down: as §3
For series [19], the system named is K562. Description: Cell cycle arrest in human K562 cells assessed as decrease in cells accumulation at G2/M phase measured after 24 to 72 hrs by flow cytometry analysis. It counts as functional, cell-based. The settings on record: dose microM 5-20, time hrs 24-72. In a few lines:
as §3

Series [20] deals with K562. Briefly: Cell cycle arrest in human K562 cells assessed as increase in cells accumulation at G0/G1 phase at 5 to 20 uM measured by flow cytometry analysis. It counts as functional, cell-based. The settings on record: dose microM 5-20, time hrs 24-72, TDE = time-dependent effect. The method, boiled down:
as §3

Series [21] concerns K562. Description: Cell cycle arrest in human K562 cells assessed as decrease in cells accumulation at S phase at 5 to 20 uM measured by flow cytometry analysis. It counts as functional, cell-based. The settings on record: dose microM 5-20, time hrs 24-72, TDE = time-dependent effect. The method, boiled down: as §3
In series [22] the test system is K562. Description: Cell cycle arrest in human K562 cells assessed as decrease in cells accumulation at G2/M phase at 5 to 20 uM measured by flow cytometry analysis. The format is functional, cell-based. The settings on record: dose microM 5-20, time hrs 24-72, TDE = time-dependent effect. In a few lines:
as §3

Series [23] relates to K562. Description: Downregulation of cyclin-D1 expression in human K562 cells at 10 to 20 uM measured after 48 to 72 hrs by Western blot analysis. The settings on record: dose microM 10-20, time hrs 48-72. It counts as functional, cell-based. The method, boiled down: (§4)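 K562 cells treated at 10 or 20 µM for 24, 48 or 72 h. PCNA and cyclin D1 detected by Western blot, bands quantified and normalised to actin. Means of three separate experiments, SD, P < 0.05.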
(A western blot detects proteins with antibodies after separation by electrophoresis.)

Series [24] has as its system K562. Briefly: Downregulation of PCNA expression in human K562 cells at 10 to 20 uM measured after 48 hrs by Western blot analysis. It counts as functional, cell-based. Conditions: dose microM 10-20, time 48.0 hrs. The method, boiled down: as §4
Series [25] deals with K562. Briefly: Downregulation of PCNA expression in human K562 cells at 20 uM measured after 72 hrs by Western blot analysis. The format is functional, cell-based. In a few lines:
as §4

Series [26] concerns K562. Briefly: Anticancer activity against human K562 cells assessed as cell growth inhibition at 1 uM by MTT assay relative to control. It counts as functional. Conditions: read-out: GI. The method, boiled down:
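K562 cells given imatinib 1 µM or test compound 1 µM alone, or imatinib 1 µM plus test compound 1 µM. Proliferation read by MTT assay and expressed as % inhibition.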

For series [27], the system named is K562. Briefly: Potentiation of imatinib-induced anticancer activity against human K562 cells assessed as cell growth inhibition at 1 uM by MTT assay (reference value: 71%). The format is functional. Conditions: read-out: GI.
A short description of series [28]: Acute toxicity in po dosed mouse assessed as body weight loss. The format is organism-based. Conditions: in vivo. The method, boiled down:
(§5)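 Healthy mice were given oral doses that increased over the study period. Each higher dose was given only if the previous dose was well tolerated. All animals were monitored for body weight loss, behavioural changes and mortality to set the maximum tolerated dose.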

Series [29] in a line: Acute toxicity in po dosed mouse assessed as mortality. It counts as organism-based. The settings on record: in vivo. The method, boiled down:
as §5

Series [30] is described as follows: Acute toxicity in po dosed mouse assessed as maximum tolerated dose. It counts as organism-based. Conditions: in vivo. The method, boiled down:
as §5

Series [31] relates to K562. Description: Potentiation of imatinib-induced antitumor activity against human K562 cells xenografted in mouse assessed as reduction in tumor volume at 100 mg/kg, ip administered for 30 days co-treated with imatinib at 100 mg/kg and measured every day for 30 days. The format is functional, organism-based. The settings on record: time 30.0 day. In a few lines: (§6)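 Mice implanted subcutaneously in the right rear flank with 6 × 10⁶ K562 cells/100 μl in 50% matrigel. Dosed intraperitoneally: compound alone 200 mg/kg, or compound 100 mg/kg plus imatinib 100 mg/kg; controls were imatinib 100 mg/kg and saline. Tumour volume tracked over time, n = 6. Dunnett's test against control.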

For series [32], the system named is K562. Briefly: Antitumor activity against human K562 cells xenografted in mouse assessed as reduction in tumor volume at 200 mg/kg, ip administered for 30 days and measured every day for 30 days. The settings on record: time 30.0 day. The format is functional, organism-based. The method, boiled down: as §6
The subject of series [33] is K562. Description: Downregulation of cyclin-D1 expression in human K562 cells at 10 to 20 uM measured after 24 hrs by Western blot analysis. It counts as functional, cell-based. Conditions: dose microM 10-20, time 24.0 hrs. The method, boiled down:
as §4

Series [34] concerns K562. Description: Downregulation of PCNA expression in human K562 cells at 10 to 20 uM measured after 24 hrs by Western blot analysis. It counts as functional, cell-based. The settings on record: dose microM 10-20, time 24.0 hrs. The method, boiled down: as §4
Series [35] concerns K562. Briefly: Downregulation of PCNA expression in human K562 cells at 10 to 20 uM measured after 48 to 72 hrs by Western blot analysis. Conditions: dose microM 10-20, time hrs 48-72. It counts as functional, cell-based. In a few lines: as §4
For series [36], the system named is K562. Briefly: Induction of apoptosis in human K562 cells assessed as increase in cleaved PARP1 expression at 5 to 20 uM measured after 72 hrs by Western blot analysis. The format is functional, cell-based. The settings on record: dose microM 5-20, time 72.0 hrs. In a few lines: (§7)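 K562 cells treated 72 h at 5, 10 or 20 µM alongside DMSO vehicle control. Cleaved PARP1 and caspase 3 detected by Western blot and normalised to actin. Means of at least two experiments, SD.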

Series [37] concerns K562. Description: Induction of apoptosis in human K562 cells assessed as increase in activated caspase-3 expression at 5 to 20 uM measured after 72 hrs by Western blot analysis. The format is functional, cell-based. The settings on record: dose microM 5-20, time 72.0 hrs. The method, boiled down: as §7

On to `O=C(COc1ccc(/C=C2\SC(=O)NC2=O)cc1)Nc1cccc(C(F)(F)F)c1`, for which the viability in series [1] was over 70%. Also, the GI50 in series [2] is 73.3 µM; in series [3], 26.5 µM; in series [4], 47.3 µM; in [5], 49.1 µM; in series [6], 59.2 µM; in series [7] it was over 100 µM.
For `O=C(COc1ccc(/C=C2\SC(=O)NC2=O)cc1)Nc1ccc(F)cc1F`, in series [1], the viability was over 70%. For the same molecule, the GI50 in series [8] was over 100 µM; in [9], over 100 µM; in series [10], 65.8 µM; in series [11], 0.9 µM; in [12], 61.4 µM; in [13], over 100 µM. In addition, the 50% growth inhibitory concentration (GI50) came to 47.8 µM in [2], 34.6 µM in series [3], 40.3 µM in [4] and 35.6 µM in series [5]. The outcome in series [14], in series [15], in series [16], in series [31] and in series [32] was Active. In addition, the Activity entry was “Dose-dependent effect” in series [17]; “Dose-dependent effect” in series [18]; “Dose-dependent effect” in [19]; “Tde” in series [20]; “Tde” in series [21]; “Tde” in [22]. Moreover, the Activity entry in series [28] and in series [29] was “Non-Toxic” in each case. In addition, the inhibition entry in [23] and in [25] was “Active” in each case. In addition, the inhibition entry in [24], in series [33] and in series [34] was “inactive” each time. The inhibition of growth at 1 µM came to 62% in series [26] and 79% in series [27]. In series [30], the MTD is 2000 mg/kg.
Turning to `O=C(COc1ccc(/C=C2\SC(=O)NC2=O)cc1)Nc1ccc(Cl)cc1C(F)(F)F`, in series [1], the viability is over 70%. Also, the GI50 was over 100 µM in [8]; over 100 µM in [9]; 49.7 µM in series [10]; 0.23 µM in [11]; 86.8 µM in series [12]; over 100 µM in series [13]. For the same molecule, the concentration for 50% growth inhibition (GI50) was 56.7 µM in series [2], 28.9 µM in series [3], 32.5 µM in series [4] and 67.5 µM in [5]. The outcome in series [14], in series [15], in series [16], in series [31] and in series [32] was Active. Further, the Activity result in series [17] was “Dose-dependent effect”; in series [18] it was “Dose-dependent effect”; in [19], “Dose-dependent effect”; in series [20], “Tde”; in [21], “Tde”; in series [22], “Tde”. Also, the Activity entry in series [36] was “Dose-dependent effect”; in series [37], “Dose-dependent effect”; in series [28], “Non-Toxic”; in series [29] it was “Non-Toxic”. Moreover, the inhibition entry in series [35] is “Active”. Moreover, the figures for the inhibition of growth at 1 µM in series [26] and in series [27] were 65% and 82%, respectively. In series [30], the MTD is 2000 mg/kg. Moreover, the inhibition result in series [33] and in series [34] was “inactive” in each case.
